Experimental data taken from ChEMBL document CHEMBL1128487, “Reduced-size antagonists of luteinizing hormone-releasing hormone active in vitro” (1995).
Square brackets hold non-standard residues; d marks the D form. Peptide text beside a SMILES is read from it. * marks the point of attachment. ξ: configuration not given here. 2Nal = N[C@@H](Cc1ccc2ccccc2c1)C(=O)O; ξLys(iPr) = CC(C)NCCCCC(N)C(=O)O; Picolinoyl = O=C(c1ccccn1)*; ξR = N=C(N)NCCCC(N)C(=O)O

Legend:
Rattus norvegicus [1] = test: In vivo anti-ovulatory activity (AOA) against LHRH was determined at a dose of 10 ug in 6 rats; format: functional
Outline: (§1)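 Female 4-day cycling rats received a single subcutaneous injection of analog in corn oil between 12 and 12:30 p.m. Ova were counted on estrus. Activity is given as the number of ovulating rats over the total rats at each dose.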

Rattus norvegicus [2] = test: In vivo anti-ovulatory activity (AOA) against LHRH was determined at a dose of 100 ug in 6 rats; format: functional; outline: as §1
Rattus norvegicus [3] = test: In vivo anti-ovulatory activity (AOA) against LHRH was determined at a dose of 1000 ug in 6 rats; format: functional; outline: as §1
[4] = molecular target: T1, Gonadotropin-releasing hormone receptor (Rattus norvegicus) (UniProt P30969); test: In vitro antagonistic activity against LH release in rat pituitary cells for control.; format: functional, cell-based; conditions: Pituitary gland cell
T1 sequence (whole entry): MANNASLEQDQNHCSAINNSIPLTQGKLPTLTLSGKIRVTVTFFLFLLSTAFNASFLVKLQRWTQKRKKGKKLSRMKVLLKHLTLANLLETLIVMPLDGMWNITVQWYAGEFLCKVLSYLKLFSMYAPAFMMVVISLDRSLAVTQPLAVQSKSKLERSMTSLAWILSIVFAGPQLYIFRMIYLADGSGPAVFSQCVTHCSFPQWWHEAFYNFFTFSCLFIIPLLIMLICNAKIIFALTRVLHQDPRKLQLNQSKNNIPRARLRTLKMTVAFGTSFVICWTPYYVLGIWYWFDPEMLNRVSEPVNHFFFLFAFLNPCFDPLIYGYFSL
Outline: (§2)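 Anterior pituitaries from female Sprague-Dawley rats (240-260 g, 18 rats) were minced and dispersed in Gey's solution with trypsin, DNase I and LBBI. Cells were plated in DMEM with 0.45% glucose, 25 mM HEPES, serum, T and 100 nM dexamethasone at about 3.0 × 10^5 cells/mL and cultured 4 days at 37 °C in 8% CO2. Cells were then exposed to antagonist plus 1 ng LHRH in Gey's solution with 0.3% glucose for 2 h. LH in the medium was measured by RIA as ng/mL of RP-3.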

[5] = molecular target: T1, Gonadotropin-releasing hormone receptor (Rattus norvegicus); test: In vitro inhibition of LH release was determined in rat pituitary cells at a dose of 0.03 ug of analogue and 1 ng of LHRH; format: functional, cell-based; conditions: Pituitary gland cell; outline: as §2
[6] = molecular target: T1, Gonadotropin-releasing hormone receptor (Rattus norvegicus); test: In vitro inhibition of LH release was determined in rat pituitary cells at a dose of 0.1 ug of analogue and 1 ng of LHRH; format: functional, cell-based; conditions: Pituitary gland cell; outline: as §2
[7] = molecular target: T1, Gonadotropin-releasing hormone receptor (Rattus norvegicus); test: In vitro inhibition of LH release was determined in rat pituitary cells at a dose of 0.3 ug of analogue and 1 ng of LHRH; format: functional, cell-based; conditions: Pituitary gland cell; outline: as §2
Rattus norvegicus [8] = organism: Rattus norvegicus; test: In vitro inhibition of LH release in rat pituitary cells at a dose of 1 ng LHRH in absence of the compound.; format: functional, Pituitary gland cell; parameters: unit: ng/mL; outline: as §2
[9] = molecular target: T1, Gonadotropin-releasing hormone receptor (Rattus norvegicus); test: In vitro inhibition of LH release in rat pituitary cells at a dose of 1 ug of analogue and 1 ng of LHRH.; format: functional, cell-based; conditions: Pituitary gland cell; outline: as §2
Rattus norvegicus [10] = test: In vivo anti-ovulatory activity (AOA) against LHRH was determined at a dose of 1000 ug in 9 rats; format: functional; outline: as §1
[11] = molecular target: T1, Gonadotropin-releasing hormone receptor (Rattus norvegicus); test: In vitro inhibition of LH release was determined in rat pituitary cells at a dose of 10 ug of analogue and 1 ng of LHRH; format: functional, cell-based; conditions: Pituitary gland cell; outline: as §2
[12] = molecular target: T1, Gonadotropin-releasing hormone receptor (Rattus norvegicus); test: In vitro inhibition of LH release was determined in rat pituitary cells at a dose of 100 ug of analogue and 1 ng of LHRH; format: functional, cell-based; conditions: Pituitary gland cell; outline: as §2
[13] = molecular target: T1, Gonadotropin-releasing hormone receptor (Rattus norvegicus); test: In vitro inhibition of LH release determined in rat pituitary cells at a dose of 3 ug of analogue and 1 ng of LHRH; format: functional, cell-based; conditions: Pituitary gland cell; outline: as §2
[14] = molecular target: T1, Gonadotropin-releasing hormone receptor (Rattus norvegicus); test: In vitro inhibition of LH release was determined in rat pituitary cells at a dose of 30 ug of analogue and 1 ng of LHRH; format: functional, cell-based; conditions: Pituitary gland cell; outline: as §2
Rattus norvegicus [15] = test: In vivo anti-ovulatory activity (AOA) against LHRH was determined at a dose of 1 ug in 6 rats; format: functional; outline: as §1

Row | SMILES | AOA (Rattus norvegicus [1]) | AOA (Rattus norvegicus [2]) | AOA (Rattus norvegicus [3]) | Activity [4] | Activity [5] | Activity [6] | Activity [7] | Activity (Rattus norvegicus [8]) | Activity [9] | AOA (Rattus norvegicus [10]) | Activity [11] | Activity [12] | Activity [13] | Activity [14] | AOA (Rattus norvegicus [15])
1 | CC(=O)N[C@H](Cc1ccc2ccccc2c1)C(=O)N[C@H](Cc1cccnc1)C(=O)N[C@@H](CO)C(=O)N[C@@H](Cc1ccc(O)cc1)C(=O)N[C@H](Cc1ccc2ccccc2c1)C(=O)N[C@@H](CC(C)C)C(=O)N[C@@H](CCCN=C(N)N)C(=O)N1CCC[C@H]1C(=O)N[C@H](C)C(N)=O | 6 | 6 | 4 | 3.8 | 28 | 14 | 6 | 149 | 3 |  |  |  |  |  | 
2 | CCNC(=O)[C@@H]1CCCN1C(=O)[C@H](CCCN=C(N)N)NC(=O)[C@H](CC(C)C)NC(=O)[C@@H](Cc1ccc2ccccc2c1)NC(=O)[C@H](Cc1ccc(O)cc1)NC(=O)[C@H](CO)NC(=O)[C@@H](Cc1ccc2ccccc2c1)NC(C)=O |  | 6 |  | 3.2 | 45 | 5 | 4 | 153 | 3 | 2 |  |  |  |  | 
3 | CC(=O)N[C@@H](Cc1ccc2ccccc2c1)C(=O)N[C@@H](CCCCNC(=O)c1ccccn1)C(=O)NC(CCCCNC(C)C)C(=O)N1CCC[C@H]1C(N)=O (some centres not stated) (Ac-[2Nal]K(Picolinoyl)[ξLys(iPr)]P-NH2) |  |  |  | 3.5 |  |  |  | 153 | 186 |  | 144 | 118 | 150 | 128 | 
4 | CC(=O)N[C@@H](Cc1ccc2ccccc2c1)C(=O)N[C@@H](CCCCNC(=O)c1ccccn1)C(=O)NC(CCCN=C(N)N)C(=O)N1CCC[C@H]1C(N)=O (some centres not stated) (Ac-[2Nal]K(Picolinoyl)[ξR]P-NH2) |  |  |  | 3.5 |  |  |  | 153 | 148 |  | 132 | 63 | 145 | 136 | 
5 | CC(=O)N[C@@H](Cc1ccc2ccccc2c1)C(=O)N[C@@H](CC(C)C)C(=O)N[C@@H](CCCN=C(N)N)C(=O)N[C@@H](C)C(N)=O (Ac-[2Nal]LRA-NH2) |  |  |  | 3.5 |  |  |  | 155 | 145 |  | 116 | 49 | 136 | 87 | 
6 | CCNC(=O)[C@@H]1CCCN1C(=O)[C@H](CCCN=C(N)N)NC(=O)[C@H](CC(C)C)NC(=O)[C@H](Cc1ccc2ccccc2c1)NC(C)=O (Ac-[2Nal]LRP-NHEt) |  |  |  | 3.1 |  |  |  | 145 | 148 |  | 88 | 9 | 120 | 25 | 
7 | CC(=O)N[C@@H](Cc1ccc2ccccc2c1)C(=O)N[C@@H](Cc1ccc(O)cc1)C(=O)N[C@@H](Cc1ccc2ccccc2c1)C(=O)N[C@@H](CCCN=C(N)N)C(=O)N[C@@H](C)C(N)=O (Ac-[2Nal]Y[2Nal]RA-NH2) |  |  |  | 2.3 |  |  |  | 156 | 142 |  | 121 | 21 | 135 | 66 | 
8 | CCNC(=O)[C@@H]1CCCN1C(=O)[C@H](CCCN=C(N)N)NC(=O)[C@H](CC(C)C)NC(=O)[C@H](Cc1ccc2ccccc2c1)NC(=O)[C@H](Cc1ccc2ccccc2c1)NC(C)=O (Ac-[2Nal][2Nal]LRP-NHEt) |  |  |  | 2.3 |  |  |  | 156 | 145 |  | 147 | 98 | 158 | 122 | 
9 | CC(=O)NC(Cc1ccc2ccccc2c1)C(=O)N[C@@H](CCCCNC(=O)c1ccccn1)C(=O)N[C@@H](CCCN=C(N)N)C(=O)NC(C)C(N)=O (single isomer, unassigned) |  |  |  | 2.3 |  |  |  | 156 | 147 |  | 75 | 8 | 145 | 26 | 
10 | CC(=O)NC(Cc1ccc2ccccc2c1)C(=O)N[C@@H](Cc1ccc(Cl)cc1)C(=O)N[C@@H](Cc1cccnc1)C(=O)N[C@@H](CO)C(=O)N[C@@H](Cc1ccc(O)cc1)C(=O)NC(Cc1ccc2ccccc2c1)C(=O)N[C@@H](CC(C)C)C(=O)N[C@@H](CCCN=C(N)N)C(=O)N1CCC[C@H]1C(=O)N[C@H](C)C(N)=O (stereo in doubt) | 0 |  |  | 3.8 | 8 | 4 | 4 | 149 | 4 |  |  |  |  |  | 5
11 | CC(=O)NC(Cc1ccc2ccccc2c1)C(=O)N[C@@H](Cc1ccc(Cl)cc1)C(=O)N[C@@H](CO)C(=O)N[C@@H](Cc1ccc(O)cc1)C(=O)NC(Cc1ccc2ccccc2c1)C(=O)N[C@@H](CC(C)C)C(=O)N[C@@H](CCCN=C(N)N)C(=O)N1CCC[C@H]1C(=O)N[C@H](C)C(N)=O (stereo in doubt) |  | 6 | 6 | 3.8 | 39 | 29 | 14 | 149 | 6 |  |  |  |  |  | 
12 | CC(=O)NC(Cc1ccc2ccccc2c1)C(=O)N[C@@H](CO)C(=O)N[C@@H](Cc1ccc(O)cc1)C(=O)NC(Cc1ccc2ccccc2c1)C(=O)N[C@@H](CC(C)C)C(=O)N[C@@H](CCCN=C(N)N)C(=O)N1CCC[C@H]1C(=O)N[C@H](C)C(N)=O (stereo in doubt) |  | 6 | 6 | 5.3 |  | 37 | 12 | 236 | 7 |  |  |  | 3 |  | 
13 | CC(=O)N[C@@H](Cc1ccc2ccccc2c1)C(=O)NC(CCCCNC(=O)c1ccccn1)C(=O)N[C@@H](CCCCNC(=O)c1ccccn1)C(=O)NC(CCCN=C(N)N)C(=O)NC(C)C(N)=O (stereo in doubt) |  |  |  | 2.3 |  |  |  | 156 | 145 |  | 142 | 64 | 158 | 105 | 
